In ChEMBL document CHEMBL2331132, “Synthesis, evaluation and absolute configuration assignment of novel dihydropyrimidin-2-ones as picomolar sodium iodide symporter inhibitors” (Eur J Med Chem, 2013):

System: FRTL-5
Experiment: Cytotoxicity against rat FRTL5 cells at 1 uM after 24 hrs by MTT assay
Assay type: cell-based
Details: frtl-5, 24 h
Summary of the method: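 Rat FRTL5 thyroid cells at about 50% confluence, given a single compound concentration for 24 h. MTT added (1.2 mg/mL), then 3 h at 37 °C and absorbance read at 570 nm to score viability. Ouabain run as assay control at eight concentrations.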

| Structure (SMILES) | Activity |
| --- | --- |
| COc1ccc(COC(=O)C2=C(C)N(C)C(=O)N(C)C2c2ccco2)cc1OC (configuration not stated) | Non-toxic |
| CC1=C(C(=O)OCc2ccc3c(c2)OCO3)C(c2ccco2)NC(=O)N1 (configuration not stated) | Non-toxic |
| CC1=C(C(=O)OCc2ccc3c(c2)OCO3)C(c2ccco2)NC(=O)N1C (configuration not stated) | Non-toxic |
| CC1=C(C(=O)OCc2ccc3c(c2)OCO3)C(c2ccco2)N(C)C(=O)N1C (configuration not stated) | Non-toxic |
| COc1ccc(COC(=O)C2=C(C)NC(=O)NC2c2ccco2)cc1 (configuration not stated) | Non-toxic |
| COc1ccc(COC(=O)C2=C(C)N(C)C(=O)NC2c2ccco2)cc1 (configuration not stated) | Non-toxic |
| COc1ccc(COC(=O)C2=C(C)N(C)C(=O)N(C)C2c2ccco2)cc1 (configuration not stated) | Non-toxic |
| COc1cccc(COC(=O)C2=C(C)NC(=O)NC2c2ccco2)c1 (configuration not stated) | Non-toxic |
| COc1cccc(COC(=O)C2=C(C)N(C)C(=O)NC2c2ccco2)c1 (configuration not stated) | Non-toxic |
| COc1cccc(COC(=O)C2=C(C)N(C)C(=O)N(C)C2c2ccco2)c1 (configuration not stated) | Non-toxic |
| COc1ccc(COC(=O)C2=C(C)NC(=O)NC2c2ccco2)cc1OC (configuration not stated) | Non-toxic |
| COc1ccc(COC(=O)C2=C(C)N(C)C(=O)NC2c2ccco2)cc1OC (configuration not stated) | Non-toxic |

Target: T1, Sodium/iodide cotransporter (Rattus norvegicus, UniProt Q63008)
T1 sequence (Q63008 whole entry): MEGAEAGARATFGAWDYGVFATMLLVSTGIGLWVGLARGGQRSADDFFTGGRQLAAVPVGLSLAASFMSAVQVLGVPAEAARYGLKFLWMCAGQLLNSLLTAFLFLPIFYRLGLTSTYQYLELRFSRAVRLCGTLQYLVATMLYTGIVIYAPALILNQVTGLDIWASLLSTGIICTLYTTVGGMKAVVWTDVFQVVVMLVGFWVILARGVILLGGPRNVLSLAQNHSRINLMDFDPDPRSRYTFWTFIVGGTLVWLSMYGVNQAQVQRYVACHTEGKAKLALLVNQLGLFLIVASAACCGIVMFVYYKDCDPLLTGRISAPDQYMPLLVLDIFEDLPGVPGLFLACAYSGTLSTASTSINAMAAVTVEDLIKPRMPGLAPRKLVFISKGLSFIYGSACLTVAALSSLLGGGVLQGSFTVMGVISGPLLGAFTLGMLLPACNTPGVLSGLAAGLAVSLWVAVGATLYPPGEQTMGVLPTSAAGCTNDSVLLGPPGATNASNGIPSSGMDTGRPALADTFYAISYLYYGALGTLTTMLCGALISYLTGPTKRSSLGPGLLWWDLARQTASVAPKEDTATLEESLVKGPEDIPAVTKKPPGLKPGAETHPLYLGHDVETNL
Experiment: inhibition of sodium iodide symporter in rat FRTL5 cells after 1 hr by arsenic/cerium titration assay
Assay type: cell-based, FRTL-5
Details: not given
Summary of the method: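 Iodide entrapment measured in FRTL5 cells after 1 h incubation at 20 ± 1 °C. Supernatant removed, then cellular iodide read at once by a modified non-radioactive As/Ce Sandell–Kolthoff reaction against iodide standards. DMSO stocks 20 mM; NaClO₄ and a reference inhibitor on every plate as controls. Racemates tested. IC₅₀ from a four-parameter Hill fit, averaged over ≥2 independent experiments.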

| Structure (SMILES) | IC50 [nM] |
| --- | --- |
| COc1ccc(COC(=O)C2=C(C)N(C)C(=O)N(C)C2c2ccco2)cc1OC (configuration not stated) | 65 |
| CC1=C(C(=O)OCc2ccc3c(c2)OCO3)[C@@H](c2ccco2)N(C)C(=O)N1C | 0.7 |
| CC1=C(C(=O)OCc2ccc3c(c2)OCO3)[C@H](c2ccco2)N(C)C(=O)N1C | 630 |

Results, then the molecule that gave them:

| IC50 [nM] | Structure (SMILES) |
| --- | --- |
| 89 | COc1ccc(COC(=O)C2=C(C)NC(=O)NC2c2ccccc2)cc1 (configuration not stated) |
| 70 | COc1ccc(COC(=O)C2=C(C)NC(=O)N[C@@H]2c2ccccc2)cc1 |
| 1500 | COc1ccc(COC(=O)C2=C(C)NC(=O)N[C@H]2c2ccccc2)cc1 |
| 630 | COc1ccc(COC(=O)C2=C(C)NC(=O)N[C@@H]2c2ccco2)cc1 |
| 14000 | COc1ccc(COC(=O)C2=C(C)NC(=O)N[C@H]2c2ccco2)cc1 |
| 400 | COc1ccc(COC(=O)C2=C(C)NC(=O)NC2c2ccco2)cc1OC (configuration not stated) |
| 1000 | COc1ccc(COC(=O)C2=C(C)N(C)C(=O)NC2c2ccco2)cc1OC (configuration not stated) |
